Experimental data of several laboratories.
Lines come from different studies, so protocols differ.

| Structure (SMILES) | cell line | test | conditions | endpoint | value |
| --- | --- | --- | --- | --- | --- |
| COc1cc(O)c(C(=O)/C=C/c2ccccc2)c(OC)c1 | SPCA1 | cell growth or viability, MTT | – | IC50 | 31.7 µM |
| C[S+]([O-])CCCCN=C=S (centres unmarked) | RAW264.7 | NO release, inhibitor, Griess | 10 µM, LPS-stimulated | inhibition | 91.6% |
| Nc1nc(N)c(CNCCc2cccc(Cl)c2)c(C2CC2)n1 | Vero | cell growth or viability, SRB | – | IC50 | 76 µM |
| COC(=O)[C@@H](N)CCCNC(N)=N[N+](=O)[O-] | RAW264.7 | NO release, inhibitor, Griess | 250 µM, LPS-stimulated | inhibition | 54% |
| COc1cccc2c1C(=O)c1c(O)c3c(c(O)c1C2=O)C[C@@](O)(C(=O)CO)C[C@@H]3O[C@H]1C[C@H](N)[C@H](O)[C@H](C)O1 | SPCA1 | cell growth or viability, MTT | – | IC50 | 30 µM |
| CC1=C(O)C(=O)C=C2C1=CC=C1[C@@]2(C)CC[C@@]2(C)[C@@H]3C[C@](C)(C(=O)O)CC[C@]3(C)CC[C@]12C | SMMC-7721 | cell growth or viability, MTT | 20 µM | inhibition | 70.6% |
| O=C(CC(=O)c1ccccc1)c1ccccc1 | HL-60 | cell growth or viability, resazurin | 72 h, dark | IC50 | 15.5 µM |
| O=C1OC[C@H](Cc2cccc(O)c2)[C@H]1Cc1cccc(O)c1 | SPCA1 | cell growth or viability, MTT | – | IC50 | 42.2 µM |
| Nc1nc(N)c(CNCCc2ccc(F)cc2)c(C2CC2)n1 | Vero | cell growth or viability, SRB | – | IC50 | > 100 µM |
| N.N.[Cl][Pt][Cl] | SMMC-7721 | cell growth or viability, MTT | 48 h | IC50 | 6.43 µM |
| CC(C)[C@H](NC(=O)[C@H](Cc1c[nH]c2ccccc12)NC(=O)[C@H](Cc1c[nH]cn1)NC(=O)[C@H](CCCNC(=N)N)NC(=O)[C@H](CCCNC(=N)N)NC(=O)[C@H](Cc1c[nH]c2ccccc12)NC(=O)[C@H](Cc1c[nH]c2ccccc12)NC(=O)[C@H](Cc1c[nH]cn1)NC(=O)[C@H](Cc1c[nH]c2ccccc12)NC(=O)[C@H](CCCNC(=N)N)NC(=O)[C@@H](N)CCCCN)C(=O)N[C@H](C(=O)N[C@@H](Cc1c[nH]c2ccccc12)C(N)=O)C(C)C | RAW264.7 | cell growth or viability, MTT | 24 h | IC50 | 111 µM |
| Nc1nc(N)c(CNCCc2ccc(Cl)cc2)c(C2CC2)n1 | Vero | cell growth or viability, SRB | – | IC50 | 70 µM |
| N.N.[Cl][Pt][Cl] | CD4 | cell growth or viability | 72 h | IC50 | 2.2 mg/L |
| COc1cc2oc3cc(O)c(OC)c(CC=C(C)C)c3c(=O)c2c(O)c1CC=C(C)C | 22Rv1 | cell growth or viability | 48 h | IC50 | 27.1 µM |
